# Data reported in ChEMBL document CHEMBL1135762, “Chiral N,N-disubstituted trifluoro-3-amino-2-propanols are potent inhibitors of cholesteryl ester transfer protein” (J Med Chem, 2002).
# What was measured:
# [1] = molecular target: T1, Cholesteryl ester transfer protein (Homo sapiens, UniProt P11597); experiment: Concentration required for 50% inhibition of cholesteryl ester transfer protein in presence of buffer.
# T1 sequence (P11597 whole entry): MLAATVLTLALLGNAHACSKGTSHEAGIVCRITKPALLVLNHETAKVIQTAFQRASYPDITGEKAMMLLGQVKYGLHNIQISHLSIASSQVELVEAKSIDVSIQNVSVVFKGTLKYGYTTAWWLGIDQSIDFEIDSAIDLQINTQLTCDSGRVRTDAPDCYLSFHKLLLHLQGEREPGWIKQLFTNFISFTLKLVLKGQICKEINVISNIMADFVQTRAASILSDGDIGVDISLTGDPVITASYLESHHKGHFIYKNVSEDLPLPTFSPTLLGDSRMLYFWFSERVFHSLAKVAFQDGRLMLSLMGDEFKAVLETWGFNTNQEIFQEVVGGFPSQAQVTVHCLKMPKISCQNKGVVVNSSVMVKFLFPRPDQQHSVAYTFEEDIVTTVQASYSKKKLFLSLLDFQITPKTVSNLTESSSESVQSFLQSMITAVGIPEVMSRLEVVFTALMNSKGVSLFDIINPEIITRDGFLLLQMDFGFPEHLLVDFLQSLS
# [2] = molecular target: T1, Cholesteryl ester transfer protein; experiment: Inhibition of cholesteryl ester transfer protein in presence of human serum
# Summary of the method: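 CETP-mediated transfer of [³H]CE from HDL donor particles, measured with human serum supplying LDL, VLDL and human CETP.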
# [3] = tested on: Mus musculus; experiment: Oral dosing of qd for 5 days at 30 mg/kg had percent increase of HDLc in hCEPT transgenic mice; assay type: functional
# Summary of the method: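 C57bl mice transgenic for human CETP (plasma hCETP 2–20 µg/mL), fed cholesterol- and fat-supplemented chow for at least 2 weeks. Dosed orally at 30 mg/kg once daily for 5 days. Serum then analysed by size exclusion chromatography on two Superose 6 columns for relative VLDLc, LDLc and HDLc.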
# [4] = tested on: Mus musculus; experiment: Inhibition of CETP-mediated transfer ex vivo after 30 min in hCEPT transgenic mice by a single dose at 30 mg/kg; assay type: functional; conditions: 0.5 h
# Summary of the method: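 C57Bl/6 mice homozygous for the human CETP gene, fed high-fat chow for at least 2 weeks. Single 30 mg/kg iv bolus in 10% ethanol/90% PEG; controls got vehicle. 0.05 mL [³H]CE-HDL (human HDL) was given into the tail vein. After 30 min, EDTA blood was taken and plasma obtained at 4 °C. Gel filtration gave the [³H]CE proportion in VLDL, LDL and HDL, compared with controls.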
# [5] = molecular target: T2, Cholesteryl ester transfer protein (Homo sapiens) (UniProt P11597); conditions: Cricetulus griseus; 30 mg/kg
# T2 sequence (whole entry): T1 sequence (P11597 whole entry)
# [6] = Bioavailability in mice was reported; assay type: ADME, organism-based; conditions: mouse, in vivo
# [7] = molecular target: T2, Cholesteryl ester transfer protein (Homo sapiens); conditions: Cricetulus griseus; 33 mg/kg
IC50 [1] [µM],Compound,also measured
0.3,OC(CN(Cc1cccc(C2CCCC2)c1)c1cccc(Oc2ccccc2)c1)C(F)(F)F (stereo not given),
4.5,OC(CN(Cc1cccc(OC(F)(F)C(F)F)c1)c1cccc(F)c1)C(F)(F)F (stereo not given),
> 50,OC(Cc1ccccc1)CN(Cc1cccc(OC(F)(F)F)c1)c1cccc(Oc2ccccc2)c1 (stereo not given),
0.66,CC(C)(C)Oc1cccc(CN(CC(O)C(F)(F)F)c2cccc(Oc3ccccc3)c2)c1 (stereo not given),IC50 [2]: 29 µM
> 50,OC(CN(Cc1cccc(OC(F)(F)F)c1)c1cccc(Oc2ccccc2)c1)c1ccccc1 (stereo not given),
,OC(CN(Cc1cccc(OC(F)(F)C(F)F)c1)c1cccc(Oc2ccccc2)c1)C(F)(F)F (stereo not given),Increase [3]: 20%; inhibition in vivo at 30 mg/kg [4]: 50%; inhibition [5]: 30%; bioavailability [6]: < 10%
> 100,Cc1ccccc1CN(CC(O)C(F)(F)F)c1cccc(F)c1 (stereo not given),
> 50,C=CC(O)CN(Cc1cccc(OC(F)(F)F)c1)c1cccc(Oc2ccccc2)c1 (stereo not given),
,O[C@H](CN(Cc1cccc(OC(F)(F)C(F)F)c1)c1cccc(Oc2ccccc2)c1)C(F)(F)F,inhibition [7]: 30%
> 100,Cc1ccc(N(Cc2cccc(C(F)(F)F)c2)CC(O)C(F)(F)F)cc1 (stereo not given),
12,OC(CN(Cc1cccc(C(F)(F)F)c1)c1cccc(Cl)c1)C(F)(F)F (stereo not given),
65,Cc1ccc(CN(CC(O)C(F)(F)F)c2cccc(F)c2)cc1 (stereo not given),
7.8,CC(C)(O)c1cccc(CN(CC(O)C(F)(F)F)c2cccc(Oc3ccccc3)c2)c1 (stereo not given),
37,OC(CN(Cc1cccc(C(F)(F)F)c1)c1cccc(F)c1)C(F)(F)F (stereo not given),
16,COC(=O)c1cccc(CN(CC(O)C(F)(F)F)c2cccc(Oc3ccccc3)c2)c1 (stereo not given),
15,COc1cccc(CN(CC(O)C(F)(F)F)c2cccc(Oc3ccccc3)c2)c1 (stereo not given),IC50 [2]: > 200 µM
> 100,Cc1ccccc1N(Cc1cccc(C(F)(F)F)c1)CC(O)C(F)(F)F (stereo not given),
> 100,OC(CN(Cc1cccc(Oc2cccc(C(F)(F)F)c2)c1)c1cccc(F)c1)C(F)(F)F (stereo not given),
1.3,OC(COc1cccc(CN(CC(O)C(F)(F)F)c2cccc(Oc3ccccc3)c2)c1)C(F)(F)F (stereo not given),IC50 [2]: 62 µM
